The pKi is the Ki on a negative log10 scale, so that one unit is a factor of ten. A low value points to a high Ki. As a reminder, the pEC50 is the negative decadic logarithm of the EC50, by convention in mol/L.

pEC50, pKi: −log10 of the molar value.

The values below come from ChEMBL document CHEMBL2069177, “A prospective cross-screening study on G-protein-coupled receptors: lessons learned in virtual compound library design” (J Med Chem, 2012).

In one assay the target is Beta-2 adrenergic receptor (Homo sapiens, UniProt P07550). In words: Displacement of [3H]dihydroalprenolol from human ADRB2 expressed in HEK293T cells after 1 hr by liquid scintillation counter. Type of assay: cell-based, HEK-293T. The procedure, abridged: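 HEK293T cells transiently transfected with ADRB2 using PEI, harvested 48 h later for membranes. Membranes incubated at room temperature for 1 h with 1 nM [3H]-dihydroalprenolol in HEPES pH 7.4 with CaCl2, MgCl2, NaCl and 0.5% BSA. Filtered on GF/C presoaked in PEI, washed with ice-cold buffer plus 500 mM NaCl. Compounds giving ≥50% inhibition at 10 µM went to concentration-response curves. Ki by nonlinear regression, n=3 in triplicate.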
Beta-2 adrenergic receptor, sequence (P07550 whole entry): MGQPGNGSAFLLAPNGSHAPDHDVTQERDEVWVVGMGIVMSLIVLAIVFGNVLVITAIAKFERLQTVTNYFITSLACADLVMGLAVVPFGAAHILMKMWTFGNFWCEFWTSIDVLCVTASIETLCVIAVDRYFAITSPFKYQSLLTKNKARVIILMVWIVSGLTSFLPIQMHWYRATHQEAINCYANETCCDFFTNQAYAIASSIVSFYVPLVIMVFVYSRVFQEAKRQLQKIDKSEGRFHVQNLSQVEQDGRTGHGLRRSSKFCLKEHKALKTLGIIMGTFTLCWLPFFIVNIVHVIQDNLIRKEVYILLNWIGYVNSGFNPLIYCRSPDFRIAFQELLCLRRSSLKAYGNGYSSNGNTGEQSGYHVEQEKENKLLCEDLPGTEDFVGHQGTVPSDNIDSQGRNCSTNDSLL
For `Cc1ccc(C(C)C)c(OCC(O)CN2CCN(CCO)CC2)c1` (configuration not stated), the pKi is 4.40.
In the case of `CC(=O)c1c(CSc2ccccc2)oc2ccc(O)c(CN(C)C)c12`, the pKi was 4.40.
Same read-out and setting: next, `O=C1Cc2ccccc2Sc2c(OCCN3CCCCC3)cccc21`: 3.10.
Take `Cc1ccc(C)c(OCC(O)CNC2CCCC2)c1` (configuration not stated): the pKi was 5.70.
In turn, `Cc1ccc(C(C)C)c(OCC(O)CN2CCCCC2)c1` (configuration not stated) gave a pKi of 6.10.
Same read-out and setting: as for `Cc1nc2ccc(O)c(CN(C)C)c2[nH]1`, the figure is 4.60.

A further assay deals with Adenosine receptor A2a (Homo sapiens, UniProt P29274). Kind of assay: Displacement of [3H]ZM241385 from human AA2AR expressed in HEK293T cells after 2 hrs by liquid scintillation counter. Type of assay: cell-based, HEK-293T. In short, it runs like this: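 Membranes of HEK293T cells stably expressing AA2AR (40 µg protein) incubated with 1.7 nM (final) [3H]ZM241385 in 50 mM Tris·HCl pH 7.4, 2 h at 25 °C with shaking. Nonspecific binding defined with 100 µM CGS21680. Filtered over GF/B, washed three times with ice-cold buffer. Compounds giving ≥50% inhibition at 10 µM went to concentration-response curves. pKi values, n=3 in duplicate.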
Adenosine receptor A2a, sequence (P29274 whole entry): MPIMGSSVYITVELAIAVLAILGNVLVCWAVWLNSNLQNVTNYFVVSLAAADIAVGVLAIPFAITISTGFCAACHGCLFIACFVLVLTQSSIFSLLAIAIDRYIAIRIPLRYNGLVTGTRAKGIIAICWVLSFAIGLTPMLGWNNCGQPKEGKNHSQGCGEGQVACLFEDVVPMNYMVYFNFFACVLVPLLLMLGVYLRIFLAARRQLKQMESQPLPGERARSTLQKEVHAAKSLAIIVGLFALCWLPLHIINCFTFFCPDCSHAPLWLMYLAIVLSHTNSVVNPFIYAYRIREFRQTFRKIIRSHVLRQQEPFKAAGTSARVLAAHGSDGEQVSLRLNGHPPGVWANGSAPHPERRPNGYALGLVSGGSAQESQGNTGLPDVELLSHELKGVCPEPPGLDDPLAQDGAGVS
With `COc1cc(/C=N/Nc2ncnc3sc4c(c23)CCCC4)ccc1O`, the pKi is 5.30.
The same measure, in the same setting: next, `N=C(NC(=O)C(Cc1ccccc1)N1C(=O)c2ccccc2C1=O)Nc1nc2ccccc2o1` (configuration not stated): 5.40; `N#CCSc1nc2cc(C(=O)N3CCC(C(N)=O)CC3)ccc2c2nc3ccccc3n12`: 6.00.
The molecule `O=C(CCN1C(=O)c2ccccc2C1=O)Nc1nc2ccccc2s1` showed a pKi of 5.30.
Still for that read-out and setting: next, `Cc1cc(NC(=O)CSc2nc3ccccc3c3nc4ccccc4n23)n[nH]1`: 6.20; `CCOC(=O)c1nc[nH]c1/N=N/c1c(O)ccc2ccccc12`: 5.90.
As to `Cc1n[nH]c(C)c1S(=O)(=O)N1CCC(C(=O)Nc2nc3c(C)cccc3s2)CC1`, the pKi was 6.00.
Molecule `Nc1ccc(C(=O)Nc2ccc(O)c(-c3nc4ccccc4[nH]3)c2)cc1` had a pKi of 5.80.
`Cc1cccc2sc(NC(=O)CNS(=O)(=O)c3cccs3)nc12` showed a negative-log Ki (pKi) of 5.80.
The molecule `N/C(=N\C(=O)CN1C(=O)C2CCCCC2C1=O)Nc1nc2ccccc2s1` (configuration not stated) showed a negative logarithm of the Ki (pKi) of 5.30.
`CC1=C(C(=O)Nc2nc3ccccc3s2)C(c2ccco2)C(C#N)=C(SCC(N)=O)N1` (configuration not stated) gave a pKi of 5.20.
`Cc1ccc2[nH]c3nc(SCC(=O)Nc4ncc(C)s4)nnc3c2c1`: the pKi is 5.40.
The molecule `Cc1nc2[nH]c3ccccc3n2c(=O)c1CCOC(=O)C1CCCCC1` had a pKi of 5.60.
Still for that read-out and setting: as for `CC1CCN(C(=O)c2ccc3c(=O)[nH]c4c(-c5ccccc5)nnn4c3c2)CC1`, the figure is 5.60.
For `COCC1=CC(O)N=C(Nc2nc(C)c3ccccc3n2)N1` (configuration not stated), the negative-log Ki (pKi) was 6.20.
On the same count and under the same terms, as for `N#C/C(=N\Nc1ccc(S(N)(=O)=O)cc1)c1nc2ccccc2[nH]1`, the figure is 5.30; as for `O=C1c2ccccc2C(=O)c2cc(OCC(O)CN3CCCCC3)ccc21` (configuration not stated), 5.30; as for `CCCc1nn(C)c2c(=O)[nH]c(-c3cc(S(=O)(=O)N4CCN(C)CC4)ccc3OCC)nc12` [SILDENAFIL], 6.70.

For a further assay, the target named is Sphingosine 1-phosphate receptor 1 (Homo sapiens, UniProt P21453). Kind of assay: Induction of beta-arrestin2 recruitment to human S1PR1 expressed in CHOK1 cells after 2 hrs by beta-galactosidase assay. Type of assay: cell-based, CHO-K1. In short, it runs like this: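 PathHunter enzyme-fragment-complementation CHO-K1 S1PR1 β-arrestin cells seeded at 10,000/well in OPTI-MEM and held overnight at 37 °C. Compound added for 2 h at 37 °C, then 1 h at room temperature. Lysed with detection reagent and read by chemiluminescence after 2 h dark. Recruitment referenced to AUY954 (1 µM). Hits with ≥30% recruitment went to dose-response. pEC50, n=1 in triplicate.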
Sphingosine 1-phosphate receptor 1, sequence (P21453 whole entry, the tested form may be a part): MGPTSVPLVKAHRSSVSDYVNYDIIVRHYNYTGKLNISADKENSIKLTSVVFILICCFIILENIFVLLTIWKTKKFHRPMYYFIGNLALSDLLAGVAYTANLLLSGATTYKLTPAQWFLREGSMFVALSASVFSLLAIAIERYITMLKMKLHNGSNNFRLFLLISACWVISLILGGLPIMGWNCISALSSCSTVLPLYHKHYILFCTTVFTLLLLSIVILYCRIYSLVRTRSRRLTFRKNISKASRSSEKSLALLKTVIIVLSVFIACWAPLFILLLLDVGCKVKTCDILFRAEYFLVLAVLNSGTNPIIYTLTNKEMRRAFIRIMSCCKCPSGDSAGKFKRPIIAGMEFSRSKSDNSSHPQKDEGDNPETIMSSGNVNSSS
In the case of `O=C(Nc1nc2ccc(-c3nc4ccccc4[nH]3)cc2s1)C1CCCCC1`, the pEC50 is 4.70.
For `CC(=O)N1CCc2cc(Br)cc(S(=O)(=O)N3CCC(O)(c4cccc(C(F)(F)F)c4)CC3)c21`, the pEC50 was 4.50.
Take `Cc1ccc(S(=O)(=O)Nc2nc3n(n2)C(c2ccccc2)C=C(c2ccccc2)N3)cc1` (configuration not stated): the pEC50 was 4.30.
